# From PubChem
# OX1R antag-1 – OX1R (human) antagonism; O43613; OX1R-expressing cells, FRET antagonist read-out; inhibition, % at 6.6 µM; 1.8% of 330,000 active; AID 485270; in the data active = inhibition mostly above about 38%, no sharp cut-off; inactive = mostly below about 40%;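 note: 0% = agonist challenge alone and 100% = reference antagonist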
# TAAR1 ag – agonists of human TAAR1; activation, % at 3 µM; AID 624467; CHO RD-HGA16 TAAR1, Fluo-8 calcium fluorescence; vehicle wells 0%, saturating PEA agonist 100%; 0.99% of 360,000 active;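 active = activation above the mean activation of all test compounds in the run plus 3 SD, cut at about 38% in these data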
#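 System: CHO-derived RD-HGA16 cells with stable Gα16 and human TAAR1. Times: 17-24 h plating, Fluo-8 75 min 37 °C, 30 min RT. Measured by: calcium-sensitive Fluo-8 signal, excitation 470-495, emission 515-575 nm. Read-out basis: % activation relative to PEA EC100 response. Control set: DMSO and PEA EC100. Repeats: no replicates (n 1).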
# TAAR1 antagonist – antagonists of human TAAR1; inhibition, % at 3 µM; AID 624466; Q96RJ0; CHO RD-HGA16 TAAR1, Fluo-8 calcium fluorescence, antagonist; 1.5% of 360,000 active;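 active = inhibition above a per-plate cutoff, the mean inhibition of test compounds on that plate plus 3 SD, cut at about 49% in these data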;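 note: 0% = DMSO plus EC80 beta-PEA response and 100% = DMSO alone without agonist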
#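 Test system – hTAAR1-expressing CHO RD-HGA16 cells, Gα16-coupled · Also added – β-PEA at EC80 concentration, post-compound challenge · Compound – 3 µM, single point · Incubation – dye loading 75 min at 37 °C, then 30 min room temperature · Measured by – Fluo-8 intracellular calcium dye fluorescence, real-time kinetic reads · Benchmarks – vehicle and agonist controls · Replicates – singlicate, one well per test compound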
# CHO parental Ca – counter-screen for OX1R antagonists: effect in parental CHO cells. 0.63% of 330,000 active. inhibition, % at 5.6 µM. parental CHO-K1, ATP-induced calcium, Fluo-8 fluorescence. AID 463079;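 active = inhibition above that plate's mean sample inhibition plus 3 SD, cut at about 26% in these data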;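 note: 0% = ATP-challenged DMSO wells and 100% = DMSO wells without ATP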
#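 Material: parental CHO cells / Compound: single nominal dose of 5.6 µM per compound / Signal: Fluo-8 fluorescence / Replicates: singlicate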
# OX1R antag-2 – blocks the human orexin 1 receptor; 0.43% of 330,000 active; CHO/OX1R cells, Fluo-8 calcium fluorescence, orexin A; O43613; inhibition, % at 5 µM;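 active = inhibition above its plate's threshold, mean inhibition of all tested compounds on the plate plus 3 SD, cut at about 37% in these data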;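 note: 0% = orexin A challenge wells and 100% = SB-334867-A antagonist wells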
# GPR7 antag – blocks human GPR7 receptor signaling; P48145; GPR7-expressing cells, fluorescence antagonist assay; inhibition, % at 4.4 µM; 1.1% of 290,000 active; AID 1861; in the data active = inhibition above about 16%, passing the limit was not always enough;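 note: cells stimulated with the agonist NPW; 0% = agonist with vehicle and 100% = vehicle without agonist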
# Target sequence (P48145 whole entry, looked up): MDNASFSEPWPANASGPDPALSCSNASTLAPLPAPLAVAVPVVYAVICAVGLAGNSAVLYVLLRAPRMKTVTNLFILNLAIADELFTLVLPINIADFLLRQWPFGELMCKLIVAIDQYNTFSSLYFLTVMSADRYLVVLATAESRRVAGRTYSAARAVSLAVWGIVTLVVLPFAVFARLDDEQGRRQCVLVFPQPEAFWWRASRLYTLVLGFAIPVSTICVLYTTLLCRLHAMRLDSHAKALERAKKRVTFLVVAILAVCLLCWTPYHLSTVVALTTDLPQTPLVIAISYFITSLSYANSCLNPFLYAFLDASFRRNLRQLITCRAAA
# nonsel antag count – nonselective antagonist in TAAR1 antagonist counter-screen; shares compounds with TAAR1 antagonist; counterscreen cell line, calcium fluorescence, antagonist mode; inhibition, % at 3 µM; 77% of 2,400 active; AID 651780; in the data active = inhibition above about 22%;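 note: CHO-Ga16 host cells stimulated with ATP at an EC80 level; 0% = agonist EC80 plus vehicle and 100% = vehicle without agonist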
# TAAR1 antag conf – human TAAR1 antagonism, confirmed; TAAR1-expressing cells, fluorescence antagonist read-out; inhibition, % at 3 µM; AID 651785; 40% of 2,400 active; shares compounds with TAAR1 antagonist; in the data active = inhibition above about 49%;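 note: CHO-Ga16 host cells challenged with agonist PEA near its EC80; 0% = agonist at EC80 plus vehicle and 100% = vehicle with no agonist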
# Ga16 nonsel ag – nonselective Ga16 agonist in TAAR1 antagonist counter-screen; shares compounds with TAAR1 antagonist; Ga16-expressing cells, calcium fluorescence, agonist counterscreen; activation, % at 3 µM; 18% of 2,400 active; AID 651953; in the data active = activation above about 12%;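 note: 0% = vehicle wells and 100% = saturating stimulus response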
# TAAR1 ag count – counter-screen for human TAAR1 antagonists: TAAR1 agonists; shares compounds with TAAR1 antagonist; hTAAR1 cell line, fluorescence activation, agonist mode; activation, % at 3 µM; 2% of 2,400 active; AID 651955; in the data active = activation above about 37%;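 note: CHO cells stably expressing TAAR1 with calcium dye readout; 0% = DMSO vehicle and 100% = full agonist response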
# The depositor's hits bear a star; · = not tested or not shown; ! = repeats disagree. This is a sample that favours compounds with a hit; in the whole collection about 4.5% have one here.
SMILES,OX1R antag-1,TAAR1 ag,TAAR1 antagonist,CHO parental Ca,OX1R antag-2,GPR7 antag,nonsel antag count,TAAR1 antag conf,Ga16 nonsel ag,TAAR1 ag count
O=C(Cc1ccccc1)NCCc1cccc(Cl)c1,4,8,-3,-13,-19,-3,·,·,·,·
COCCN(C(=O)CSc1nc2nc(C)cc(C)n2n1)c1c(N)n(Cc2ccccc2)c(=O)[nH]c1=O,21,1,-3,1,-6,-2,·,·,·,·
CC(C)(C)OC(=O)C[C@@H]1C/C=C\C[C@@H](CC(=O)N[C@H](CO)Cc2ccccc2)C(=O)N2CCC[C@H]2COC1=O,6,22,67*,-8,6,·,30*,50*,12*,11
O=C(c1ccc(N2CCN(C(=O)c3cccc(F)c3)CC2)cc1)c1cccc(F)c1,4,4,53*,-4,-9,-2,24*,34,9,11
CCN(Cc1ccccc1)S(=O)(=O)c1ccccc1Br,29,-1,-4,-15,-10,·,·,·,·,·
COc1ccc(C2c3sc(=O)[nH]c3SC3C4CCC(C4)C23)cc1 (stereo not drawn),6,14,-13,-8,-33,-15,·,·,·,·
CCCCNc1c(-c2cccc(SC(C)CC)c2)nc2ccc(Cl)cn12 (stereo not drawn),17,9,57*!,-20,-14,·,19,27,4,6
Nc1nc2ccccc2n1/N=C/c1cccnc1,40,2,-10,-3,-12,-14,·,·,·,·
Oc1cccc2cnccc12,31,12,0,1,-7,-8,·,·,·,·
CCCOc1ncnc2c1[nH]c1ccc(OC)cc12,16,7,12,-13,-11,6,·,·,·,·
COc1cccc(OCCn2cc(C(=O)c3ccco3)c3ccccc32)c1,17,8,70*,26,46*,11,22*,46,5,7
COc1cc(NC(=O)c2oc3ccccc3c2C)ccc1NC(=O)c1ccco1,15,10,54*,-4,-16,-16,26*,39,7,5
COCCNc1nc(Oc2ccc(NC(C)=O)cc2)c2sc(-c3ccccc3)cc2n1,·,8,55*,·,·,·,52*,50*,9,8
Cc1cccc(-c2cc(C(=O)Nc3cccnc3)c3ccccc3n2)c1,16,1,58*,-30,-43,-19,17,28,5,3
O=C(NCC1COc2ccccc2O1)C1CCN(S(=O)(=O)c2ccc(Cl)cc2)CC1 (stereo not drawn),3,14,51*,-17,-6,·,24*,42,12*,12
Cc1c(C)[n+](=O)c(C)c(C)n1[O-],·,0,-7,·,·,·,·,·,·,·
CC1=CN(S(=O)(=O)c2ccc(C)cc2)C[C@@H]2c3ccccc3N(S(=O)(=O)c3ccc(C)cc3)[C@H]12,3,8,-24,-13,-14,·,·,·,·,·
COc1cccc(OCc2cc(C(=O)NCc3ccc4c(c3)OCO4)no2)c1,14,2,-20,-12,-7,2,·,·,·,·
Cc1nc2ccccc2c2oc(C(=O)N3CCc4ccccc4C3)cc12,35*,3,58*,-11,-12,-3,26*,49*,15*,18
Cc1nc2c(OCc3ccc(OC(F)F)cc3)cccn2c1N(C)C(=O)CCC1CCCC1,·,2,78*,·,·,·,39*,54*,7,3
O=C(NCc1cccs1)C1CCC(CNS(=O)(=O)c2ccc(Br)s2)CC1 (stereo not drawn),19,26,57*,-8,-9,-15,17,53*,7,39*
CCOc1cc(/C=N/NC(=O)C(O)(c2ccccc2)c2ccccc2)ccc1OC(=O)c1ccco1,9,14,80*,-2,-4,·,33*,56*,8,7
